{"source": "ChEMBL document CHEMBL1212762", "about": "“In vivo activity of ceftobiprole in murine skin infections due to Staphylococcus aureus and Pseudomonas aeruginosa” (Antimicrob Agents Chemother, 2010)", "key": {"[1]": {"experiment": "fT>MIC in Pseudomonas aeruginosa OC 4351 infected sc dosed SKH1 mouse at 50 mg/kg, sc administered twice at 1 and 3 hrs after infection", "assay_type": "functional", "conditions": "route subcutaneous"}, "[2]": {"experiment": "Protein binding in mouse plasma", "assay_type": "ADME, cell-free", "conditions": "read-out: PPB (converted)"}, "[3]": {"experiment": "fT>MIC in Staphylococcus aureus OC 4172 infected sc dosed SKH1 mouse administered in 24 hrs dosing interval", "assay_type": "functional", "outline": "(§1)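 Plasma levels came from female hairless SKH1 mice given single s.c. doses at the nape 24 h after flank s.c. infection with Cytodex beads. S. aureus work used immunocompetent mice. P. aeruginosa work used mice made neutropenic with cyclophosphamide i.p., 150 mg/kg at day −5 and 100 mg/kg at day −1. Drug assayed by HPLC with diode-array detection. Noncompartmental analysis.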"}, "[4]": {"experiment": "fT>MIC in Staphylococcus aureus Smith OC 4172 infected sc dosed SKH1 mouse at 50 mg/kg, sc administered twice at 1 and 3 hrs after infection", "assay_type": "functional", "conditions": "route subcutaneous"}, "[5]": {"experiment": "fT>MIC in Pseudomonas aeruginosa OC 4354 infected sc dosed SKH1 mouse at 50 mg/kg, sc administered twice at 1 and 3 hrs after infection", "assay_type": "functional", "conditions": "route subcutaneous"}, "Staphylococcus aureus [6]": {"system": "Staphylococcus aureus", "experiment": "Antimicrobial activity against methicillin-susceptible Staphylococcus aureus OC 4172 assessed as inhibition of growth by broth microdilution method", "assay_type": "functional"}, "Plasma [7]": {"system": "Plasma", "experiment": "fCmax in immunocompetent SKH1 mouse plasma at 50 mg/kg, sc", "assay_type": "ADME, organism-based", "design": "dose 50 mg/kg, route subcutaneous", "conditions": "in vivo", "outline": "(§2)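 Female SKH1 hairless mice, immunocompetent or cyclophosphamide-neutropenic, infected s.c. with MRSA OC 8525 or P. aeruginosa OC 4354 on the Cytodex beads (left flank), sterile beads on the right. Single dose 24 h later: s.c. at the nape, or linezolid 50 mg/kg oral. Plasma and skin (DMSO homogenate) sampled over time, HPLC with diode array.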"}, "Staphylococcus aureus [8]": {"system": "Staphylococcus aureus", "experiment": "Antimicrobial activity against methicillin-resistant Staphylococcus aureus OC 8525 infected in SKH1 mouse assessed as log change in bacterial colony forming unit per gram of skin tissue at 100 mg/kg/day, sc (reference value: 0.8 deltalog CFU)", "assay_type": "functional", "conditions": "route subcutaneous", "outline": "(§3)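 Female hairless immunocompetent SKH1 mice were anaesthetised and injected s.c. with 0.2 ml Cytodex bead inoculum (0.1% vol/vol beads in BHI; 6.7–7.0 log10 CFU/mouse): MSSA OC 4172 in the left flank, MRSA OC 8525 in the right. Drug was given at 1, 3, 25 and 27 h post-infection. At 48 h, flank lesions were excised, weighed and homogenised in saline, then plated on TSA (18 h, 37°C). The value is Δlog CFU/g versus the inoculum, from 5 mice/dose, run twice and pooled.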"}, "Staphylococcus aureus [9]": {"system": "Staphylococcus aureus", "experiment": "Antimicrobial activity against methicillin-resistant Staphylococcus aureus OC 8525 infected in SKH1 mouse assessed as log change in bacterial colony forming unit per gram of skin tissue at 1.6 mg/kg/day, sc (reference value: 0.8 deltalog CFU)", "assay_type": "functional", "conditions": "route subcutaneous", "outline": "as §3"}, "Staphylococcus aureus [10]": {"system": "Staphylococcus aureus", "experiment": "Antimicrobial activity against methicillin-susceptible Staphylococcus aureus Smith OC 4172 infected in SKH1 mouse assessed as log change in bacterial colony forming unit per gram of skin tissue at 6.2 mg/kg/day, sc (reference value: 1.6 deltalog CFU)", "assay_type": "functional", "conditions": "route subcutaneous"}, "Plasma [11]": {"system": "Plasma", "experiment": "fAUC (0-infinity) in immunocompetent SKH1 mouse plasma at 50 mg/kg, sc", "assay_type": "ADME, organism-based", "design": "dose 50 mg/kg, route subcutaneous", "conditions": "in vivo", "outline": "as §2"}, "Staphylococcus aureus [12]": {"system": "Staphylococcus aureus", "experiment": "Antimicrobial activity against methicillin-resistant Staphylococcus aureus OC 8525 infected in SKH1 mouse assessed as log change in bacterial colony forming unit per gram of skin tissue at 25 mg/kg/day, sc (reference value: 0.8 deltalog CFU)", "assay_type": "functional", "conditions": "route subcutaneous"}, "[13]": {"experiment": "fT>MIC in Pseudomonas aeruginosa OC 4354 infected sc dosed SKH1 mouse administered in 24 hrs dosing interval", "assay_type": "functional", "outline": "as §1"}, "[14]": {"experiment": "Tmax in immunocompetent SKH1 mouse plasma at 50 mg/kg, sc", "assay_type": "ADME, organism-based", "design": "dose 50 mg/kg, route subcutaneous", "outline": "as §2"}, "[15]": {"experiment": "fT>MIC in Staphylococcus aureus OC 8525 infected sc dosed SKH1 mouse at 50 mg/kg, sc administered twice at 1 and 3 hrs after infection", "assay_type": "functional", "conditions": "route subcutaneous"}, "Staphylococcus aureus [16]": {"system": "Staphylococcus aureus", "experiment": "Antimicrobial activity against methicillin-susceptible Staphylococcus aureus Smith OC 4172 infected in SKH1 mouse assessed as log change in bacterial colony forming unit per gram of skin tissue at 25 mg/kg/day, sc (reference value: 1.6 deltalog CFU)", "assay_type": "functional", "conditions": "route subcutaneous", "outline": "as §3"}, "Staphylococcus aureus [17]": {"system": "Staphylococcus aureus", "experiment": "Antimicrobial activity against methicillin-resistant Staphylococcus aureus OC 8525 assessed as inhibition of growth by broth microdilution method", "assay_type": "functional"}, "Staphylococcus aureus [18]": {"system": "Staphylococcus aureus", "experiment": "Antimicrobial activity against methicillin-resistant Staphylococcus aureus OC 8525 infected in SKH1 mouse assessed as log change in bacterial colony forming unit per gram of skin tissue at 6.2 mg/kg/day, sc (reference value: 0.8 deltalog CFU)", "assay_type": "functional", "conditions": "route subcutaneous", "outline": "as §3"}, "Staphylococcus aureus [19]": {"system": "Staphylococcus aureus", "experiment": "Antimicrobial activity against methicillin-susceptible Staphylococcus aureus Smith OC 4172 infected in SKH1 mouse assessed as log change in bacterial colony forming unit per gram of skin tissue at 1.6 mg/kg/day, sc (reference value: 1.6 deltalog CFU)", "assay_type": "functional", "conditions": "route subcutaneous"}, "[20]": {"experiment": "fT>MIC in Pseudomonas aeruginosa OC 4351 infected sc dosed SKH1 mouse administered in 24 hrs dosing interval", "assay_type": "functional"}, "[21]": {"experiment": "fT>MIC in Staphylococcus aureus OC 8525 infected sc dosed SKH1 mouse administered in 24 hrs dosing interval", "assay_type": "functional", "outline": "as §1"}, "Staphylococcus aureus [22]": {"system": "Staphylococcus aureus", "experiment": "Antimicrobial activity against methicillin-susceptible Staphylococcus aureus Smith OC 4172 infected in SKH1 mouse assessed as log change in bacterial colony forming unit per gram of skin tissue at 100 mg/kg/day, sc (reference value: 1.6 deltalog CFU)", "assay_type": "functional", "conditions": "route subcutaneous"}}}
{"smiles": "Cc1nnc(SCC2=C(C(=O)O)N3C(=O)[C@@H](NC(=O)Cn4cnnn4)[C@H]3SC2)s1", "note": "[CEFAZOLIN]", "values": [{"measurement": "fT>MIC", "setting": "[1]", "value": 1.5, "unit": "h"}, {"measurement": "fraction unbound", "setting": "[2]", "value": 0.19}, {"measurement": "fT>MIC", "setting": "[3]", "value": 10.2, "unit": "%"}, {"measurement": "fT>MIC", "setting": "[4]", "value": 2.4, "unit": "h"}, {"measurement": "fT>MIC", "setting": "[5]", "value": 0.8, "unit": "h"}, {"measurement": "MIC", "setting": "Staphylococcus aureus [6]", "value": 0.5, "unit": "µg/mL"}, {"measurement": "fCmax", "setting": "Plasma [7]", "value": 19, "unit": "µg/mL"}, {"measurement": "deltalog10CFU", "setting": "Staphylococcus aureus [8]", "value": -0.3}, {"measurement": "deltalog10CFU", "setting": "Staphylococcus aureus [9]", "value": 0.6}, {"measurement": "deltalog10CFU", "setting": "Staphylococcus aureus [10]", "value": 1.6}, {"measurement": "fAUC", "setting": "Plasma [11]", "value": 565, "unit": "µg·min/mL"}, {"measurement": "deltalog10CFU", "setting": "Staphylococcus aureus [12]", "value": -1.3}, {"measurement": "fT>MIC", "setting": "[13]", "value": 3.3, "unit": "%"}, {"measurement": "Tmax", "setting": "[14]", "value": 7.5, "unit": "min"}, {"measurement": "fT>MIC", "setting": "[15]", "value": 0.3, "unit": "h"}, {"measurement": "deltalog10CFU", "setting": "Staphylococcus aureus [16]", "value": -2}, {"measurement": "MIC", "setting": "Staphylococcus aureus [17]", "value": 16, "unit": "µg/mL"}, {"measurement": "deltalog10CFU", "setting": "Staphylococcus aureus [18]", "value": -1.2}, {"measurement": "deltalog10CFU", "setting": "Staphylococcus aureus [19]", "value": -0.6}, {"measurement": "fT>MIC", "setting": "[20]", "value": 6.4, "unit": "%"}, {"measurement": "fT>MIC", "setting": "[21]", "value": 1.3, "unit": "%"}, {"measurement": "deltalog10CFU", "setting": "Staphylococcus aureus [22]", "value": -1.7}]}
